Experiment [1] concerns the target Cholecystokinin receptor type A (Cavia porcellus). Briefly: Ability to displace 1 nM [3H]pCCK-8 from Cholecystokinin type A receptor in guinea pig pancreatic membranes.
Experiment [2] deals with Gastrin/cholecystokinin type B receptor (Rattus norvegicus) (UniProt P30553). As to the kind of experiment: Ability to displace 1 nM [3H]pCCK-8 from rat Cholecystokinin type B receptor stably expressing in CHO cells.
Experiment [3] deals with CHO. As to the kind of experiment: Agonistic activity on arachidonic acid liberation by intact transfected CHO cells. Format: functional, cell-based. Conditions: Cricetulus griseus. The procedure, abridged: (§1)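 Functional agonism on intact CHO cells transfected with CCK2 receptors. Two read-outs were measured, inositol phosphate production and arachidonic acid liberation, each expressed as EC50.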

The subject of experiment [4] is CHO. As to the kind of experiment: Compound was evaluated for maximum binding of [3H]BBL454 to two sites in CHO cells with high affinity. The experiment is classed as functional, Cricetulus griseus.
The subject of experiment [5] is CHO. As to the kind of experiment: Agonistic activity on inositol phosphate production by intact transfected CHO cells. Conditions: Cricetulus griseus. The experiment is classed as functional, cell-based. The procedure, abridged: as §1
The test system of experiment [6] is CHO. As to the kind of experiment: Compound was evaluated for binding of [3H]BBL454 to two sites in CHO cells with low affinity. Format: functional, Cricetulus griseus.
Experiment [7] has as its system CHO. Briefly: Compound was evaluated for binding of [3H]BBL454 to two sites in CHO cells with high affinity. The experiment is classed as functional, Cricetulus griseus.

pEC50, pKi: −log10 of the molar value. Non-standard residues stand in square brackets, D forms with d. Residues, ends and D or L forms follow the SMILES beside them. *: point of attachment. NMeNle = CCCC[C@H](NC)C(=O)O; X1 = CCCCCNC(=O)CC(=O)*; Boc = CC(C)(C)OC(=O)*

Chain of Gastrin/cholecystokinin type B receptor (Rattus norvegicus) (P30553 whole entry, looked up): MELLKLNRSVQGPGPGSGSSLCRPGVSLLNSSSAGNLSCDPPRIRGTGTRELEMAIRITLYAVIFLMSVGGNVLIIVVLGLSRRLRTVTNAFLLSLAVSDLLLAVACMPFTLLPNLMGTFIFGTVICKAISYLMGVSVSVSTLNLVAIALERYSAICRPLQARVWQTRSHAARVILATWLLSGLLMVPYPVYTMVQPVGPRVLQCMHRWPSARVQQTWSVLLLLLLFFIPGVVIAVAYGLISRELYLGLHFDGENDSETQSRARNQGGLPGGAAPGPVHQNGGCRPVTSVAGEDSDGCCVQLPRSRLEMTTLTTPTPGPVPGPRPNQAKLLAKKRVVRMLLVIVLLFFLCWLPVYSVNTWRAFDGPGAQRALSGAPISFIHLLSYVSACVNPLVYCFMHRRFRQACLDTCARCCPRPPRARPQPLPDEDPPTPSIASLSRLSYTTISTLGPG

The term pKi denotes −log10 of the Ki, conventionally taken in molar units. As for `CCCC[C@@H](C(=O)N[C@@H](CC(=O)O)C(=O)N[C@@H](Cc1ccccc1)C(N)=O)N(C)C(=O)[C@H](Cc1c[nH]c2ccccc12)NC(=O)OC(C)(C)C` (Boc-W[NMeNle]DF-NH2), the pKi is less than 5.30 in experiment [1] and 8.59 in experiment [2].
As usually defined, the pEC50 is the negative decadic logarithm of the EC50, by convention in mol/L. In the case of `CCCCCNC(=O)CC(=O)N[C@@H](Cc1c[nH]c2ccccc12)C(=O)N(C)[C@@H](CCCC)C(=O)N[C@@H](CC(=O)O)C(=O)N[C@@H](Cc1ccccc1)C(N)=O` (X1-W[NMeNle]DF-NH2), the negative logarithm of the EC50 (pEC50) was 8.16 in the experiment on CHO [3] and 8.70 in the experiment with CHO [5]. Moreover, the negative-log Ki (pKi) in experiment [1] was 5.44; in experiment [2], 8.58. The molecule further yielded a Bmax1 in the experiment on CHO [4] of 120 fmol/mg. The molecule also returned a KD2 in the experiment with CHO [6] of 194 nM. This molecule yielded a KD1 in the experiment with CHO [7] of 0.71 nM.

These data come from ChEMBL document CHEMBL1146828, “Synthesis and biological characterisation of [3H]BBL454, a new CCK2 selective radiolabelled agonist displaying original pharmacological properties” (Bioorg Med Chem Lett, 2004).
